{"source": "ChEMBL document CHEMBL2177098", "about": "“Synthesis and evaluation of novel ¹⁸F labeled 2-pyridinylbenzoxazole and 2-pyridinylbenzothiazole derivatives as ligands for positron emission tomography (PET) imaging of β-amyloid plaques” (J Med Chem, 2012)", "key": {"Blood": {"tested_on": "Blood", "test": "Drug uptake in ICR mouse blood at 370 kBq/100 ul, iv at 10 mins by gamma-counting analysis", "assay_type": "ADME, organism-based", "conditions": "in vivo", "summary_of_the_method": "(§1)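 Male ICR mice (5 weeks, about 20 g) got 18F tracer in saline (370 KBq per 100 μL) via tail vein; n = 5 per time point, killed at 2, 10, 30, 60 min. Organs weighed and γ-counted; percent dose per gram wet tissue from comparison with diluted injectate aliquots.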"}, "Stomach [1]": {"tested_on": "Stomach", "test": "Drug uptake in ICR mouse stomach assessed per organ at 370 kBq/100 ul, iv at 2 mins by gamma-counting analysis", "assay_type": "ADME, organism-based", "conditions": "in vivo", "summary_of_the_method": "(§2)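 Male ICR mice (5 weeks, about 20 g) got 18F tracer in saline (370 KBq per 100 μL) via tail vein; n = 5 per time point, killed at 2, 10, 30, 60 min. Organs removed and γ-counted against diluted injectate; expressed as % injected dose per organ.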"}, "Stomach [2]": {"tested_on": "Stomach", "test": "Drug uptake in ICR mouse stomach assessed per organ at 370 kBq/100 ul, iv at 30 mins by gamma-counting analysis", "assay_type": "ADME, organism-based", "conditions": "in vivo, 0.5 h", "summary_of_the_method": "as §2"}, "[3]": {"test": "n-Octanol-PBS buffer partition coefficient, log D of the compound at 1.5 MBq after 3 mins at pH 7.4", "assay_type": "physicochemical", "summary_of_the_method": "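The tracer was partitioned between n-octanol and PBS by vortexing for 3 min at room temperature, then centrifuged for 5 min at 3000 rpm. Samples of the octanol (50 μL) and aqueous (500 μL) layers were counted. log D is the log of the octanol/PBS counts-per-gram ratio. The octanol layer was repartitioned until values were consistent. Measured in triplicate and repeated three times.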"}, "Stomach [4]": {"tested_on": "Stomach", "test": "Drug uptake in ICR mouse stomach assessed per organ at 370 kBq/100 ul, iv at 10 mins by gamma-counting analysis", "assay_type": "ADME, organism-based", "conditions": "in vivo", "summary_of_the_method": "as §2"}, "Brain [5]": {"tested_on": "Brain", "test": "Drug uptake in ICR mouse brain at 370 kBq/100 ul, iv at 30 mins by gamma-counting analysis", "assay_type": "ADME, organism-based", "conditions": "in vivo, 0.5 h", "summary_of_the_method": "as §1"}, "Kidney": {"tested_on": "Kidney", "test": "Drug uptake in ICR mouse kidney at 370 kBq/100 ul, iv at 30 mins by gamma-counting analysis", "assay_type": "ADME, organism-based", "conditions": "in vivo, 0.5 h", "summary_of_the_method": "as §1"}, "Brain [6]": {"tested_on": "Brain", "test": "Ratio of drug uptake in brain at 2 mins to drug uptake in brain at 60 mins in ICR mouse at 370 KBq/100 ul, iv", "assay_type": "ADME, organism-based", "conditions": "in vivo", "summary_of_the_method": "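Normal male ICR mice (5 weeks, about 20 g) received the ¹⁸F tracer in saline (370 KBq per 100 μL) by tail-vein injection. Groups of n = 5 were killed at 2, 10, 30 and 60 min. Organs were removed, weighed and γ-counted against diluted aliquots of the injectate, giving % dose per gram. Stomach and intestine were expressed per organ. The brain ratio is 2 min/60 min uptake. Values are mean ± SD.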"}, "Spleen": {"tested_on": "Spleen", "test": "Drug uptake in ICR mouse spleen at 370 kBq/100 ul, iv at 30 mins by gamma-counting analysis", "assay_type": "ADME, organism-based", "conditions": "in vivo, 0.5 h", "summary_of_the_method": "as §1"}, "[7]": {"test": "Metabolic stability in mouse plasma at 1.85 MBq after 60 mins by HPLC analysis", "assay_type": "ADME, cell-free", "conditions": "read-out: Stability", "summary_of_the_method": "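Purified tracer (1.85 MBq) was incubated with 100 μL mouse plasma at 37 °C for 2, 10, 30 and 60 min. Read-out was the percentage of activity remaining as intact tracer.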"}, "Intestine": {"tested_on": "Intestine", "test": "Drug uptake in ICR mouse intestine assessed per organ at 370 kBq/100 ul, iv at 60 mins by gamma-counting analysis", "assay_type": "ADME, organism-based", "conditions": "in vivo, 1 h", "summary_of_the_method": "as §2"}, "Bone": {"tested_on": "Bone", "test": "Drug uptake in ICR mouse bone at 370 kBq/100 ul, iv at 60 mins by gamma-counting analysis", "assay_type": "ADME, organism-based, Bone element", "conditions": "in vivo, 1 h", "summary_of_the_method": "as §1"}}}
{"smiles": "CNc1ccc(-c2nc3cc(OCC[18F])ccc3o2)cn1", "values": [{"measurement": "Drug uptake", "setting": "Blood", "result": 2.55, "unit": "% ID/g"}, {"measurement": "Drug uptake", "setting": "Stomach [1]", "result": 3.24, "unit": "%ID"}, {"measurement": "Drug uptake", "setting": "Stomach [2]", "result": 3.11, "unit": "%ID"}, {"measurement": "logD at 0.05 h", "setting": "[3]", "result": 3.52}, {"measurement": "Drug uptake", "setting": "Stomach [4]", "result": 5.59, "unit": "%ID"}, {"measurement": "Drug uptake", "setting": "Brain [5]", "result": 1.69, "unit": "% ID/g"}, {"measurement": "Drug uptake", "setting": "Kidney", "result": 2.17, "unit": "% ID/g"}, {"measurement": "Ratio", "setting": "Brain [6]", "result": 4.66}, {"measurement": "Drug uptake", "setting": "Spleen", "result": 1.63, "unit": "% ID/g"}, {"measurement": "remaining at 1 h, 1.85 MBq", "setting": "[7]", "result": "> 95", "unit": "%"}, {"measurement": "Drug uptake", "setting": "Intestine", "result": 39.05, "unit": "%ID"}, {"measurement": "Drug uptake", "setting": "Bone", "result": 2.37, "unit": "% ID/g"}]}
